Source: ChEMBL document CHEMBL3817796, “Discovery of Novel 15-Lipoxygenase Activators To Shift the Human Arachidonic Acid Metabolic Network toward Inflammation Resolution” (J Med Chem, 2016)
Active and inactive are the calls of the source. The rule behind the calls is not given here.

Assays:
[1] = target: T1, Polyunsaturated fatty acid lipoxygenase ALOX15 (Homo sapiens) (UniProt P16050); test: Activation of 15-LOX in human whole blood assessed as 15-HETE production at 100 uM pre-incubated for 20 mins before stimulation with LPS and A23187 for 120 mins in presence of 2 uM 5-LOX inhibitor Zileuton by LC-MS/MS method; format: tissue-based
T1 sequence (whole entry): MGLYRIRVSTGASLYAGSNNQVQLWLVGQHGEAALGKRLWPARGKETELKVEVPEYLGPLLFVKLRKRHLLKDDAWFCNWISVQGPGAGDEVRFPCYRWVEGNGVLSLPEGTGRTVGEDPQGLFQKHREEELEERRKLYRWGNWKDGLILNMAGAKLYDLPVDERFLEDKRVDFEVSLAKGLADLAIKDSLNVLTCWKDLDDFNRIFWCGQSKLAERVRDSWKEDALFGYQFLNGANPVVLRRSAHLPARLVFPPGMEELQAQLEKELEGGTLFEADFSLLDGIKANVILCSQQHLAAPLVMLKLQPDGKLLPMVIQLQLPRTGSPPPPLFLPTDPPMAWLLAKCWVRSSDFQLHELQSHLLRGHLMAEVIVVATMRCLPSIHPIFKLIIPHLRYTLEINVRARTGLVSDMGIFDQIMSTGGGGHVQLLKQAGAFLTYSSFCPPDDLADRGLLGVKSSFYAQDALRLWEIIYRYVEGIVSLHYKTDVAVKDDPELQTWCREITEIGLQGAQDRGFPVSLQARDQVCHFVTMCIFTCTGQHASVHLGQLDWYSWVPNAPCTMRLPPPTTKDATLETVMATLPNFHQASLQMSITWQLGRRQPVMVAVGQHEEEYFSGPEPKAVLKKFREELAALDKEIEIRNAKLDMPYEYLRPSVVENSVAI
Procedure, shortened: (§1)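 Human blood preincubated 20 min at 37 °C with DMSO vehicle or compound in DMSO. LPS added at 100 μg/mL for 24 h at 37 °C, then A23187 at 20 μg/mL final. Samples frozen in liquid nitrogen at time points, lysed by freeze–thaw, with PGB2 internal standard. Analysed by C18 LC-MRM MS, negative ion. Change = control-normalized concentration minus 1, ×100%; 120 min value from AUC.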

[2] = target: T2, Leukotriene A-4 hydrolase (Homo sapiens) (UniProt P09960); test: Inhibition of LTA4H hydrolase activity (unknown origin) assessed as reduction in LTB4 formation at 100 uM by enzyme linked immunosorbent assay
T2 sequence (whole entry): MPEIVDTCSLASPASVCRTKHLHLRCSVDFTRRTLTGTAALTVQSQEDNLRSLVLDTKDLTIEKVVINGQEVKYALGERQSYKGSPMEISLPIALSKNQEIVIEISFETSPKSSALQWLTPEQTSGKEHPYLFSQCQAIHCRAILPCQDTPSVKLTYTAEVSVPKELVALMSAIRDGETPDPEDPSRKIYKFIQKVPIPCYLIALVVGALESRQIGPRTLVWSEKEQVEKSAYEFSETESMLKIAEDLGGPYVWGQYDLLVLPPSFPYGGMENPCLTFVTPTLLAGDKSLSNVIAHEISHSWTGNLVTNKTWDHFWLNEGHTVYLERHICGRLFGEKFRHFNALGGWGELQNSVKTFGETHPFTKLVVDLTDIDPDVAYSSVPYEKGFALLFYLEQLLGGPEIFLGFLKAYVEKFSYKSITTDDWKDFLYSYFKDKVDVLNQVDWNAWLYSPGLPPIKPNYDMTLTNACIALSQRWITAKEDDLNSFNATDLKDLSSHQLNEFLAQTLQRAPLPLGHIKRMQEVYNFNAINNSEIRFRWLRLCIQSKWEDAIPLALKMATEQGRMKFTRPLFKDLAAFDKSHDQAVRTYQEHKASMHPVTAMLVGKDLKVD
Procedure, shortened: (§2)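 LTA4H hydrolase activity read as LTB4 formation by ELISA. Compound handled as in the 15-LOX assay.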

[3] = target: T2, Leukotriene A-4 hydrolase (Homo sapiens); test: Activation of LTA4H hydrolase activity (unknown origin) assessed as LTB4 formation at 100 uM by enzyme linked immunosorbent assay; procedure, shortened: as §2
[4] = target: T1, Polyunsaturated fatty acid lipoxygenase ALOX15 (Homo sapiens); test: Activation of 15-LOX in human whole blood assessed as 13-HODE production at 100 uM pre-incubated for 20 mins before stimulation with LPS and A23187 for 120 mins in presence of 2 uM 5-LOX inhibitor Zileuton by LC-MS/MS method; format: tissue-based; procedure, shortened: as §1
[5] = target: T3, Cytosolic phospholipase A2 (Homo sapiens) (UniProt P47712); test: Inhibition of human cPLA2 assessed as reduction in hydrolysis of 7-hydroxycoumarinyl-gamma-linolenate or 2-oxo-2H-chromen-[…] (6Z,9Z,12Z)-octadeca-6,9,12-trienoate at 100 uM by fluorometry
T3 sequence (whole entry): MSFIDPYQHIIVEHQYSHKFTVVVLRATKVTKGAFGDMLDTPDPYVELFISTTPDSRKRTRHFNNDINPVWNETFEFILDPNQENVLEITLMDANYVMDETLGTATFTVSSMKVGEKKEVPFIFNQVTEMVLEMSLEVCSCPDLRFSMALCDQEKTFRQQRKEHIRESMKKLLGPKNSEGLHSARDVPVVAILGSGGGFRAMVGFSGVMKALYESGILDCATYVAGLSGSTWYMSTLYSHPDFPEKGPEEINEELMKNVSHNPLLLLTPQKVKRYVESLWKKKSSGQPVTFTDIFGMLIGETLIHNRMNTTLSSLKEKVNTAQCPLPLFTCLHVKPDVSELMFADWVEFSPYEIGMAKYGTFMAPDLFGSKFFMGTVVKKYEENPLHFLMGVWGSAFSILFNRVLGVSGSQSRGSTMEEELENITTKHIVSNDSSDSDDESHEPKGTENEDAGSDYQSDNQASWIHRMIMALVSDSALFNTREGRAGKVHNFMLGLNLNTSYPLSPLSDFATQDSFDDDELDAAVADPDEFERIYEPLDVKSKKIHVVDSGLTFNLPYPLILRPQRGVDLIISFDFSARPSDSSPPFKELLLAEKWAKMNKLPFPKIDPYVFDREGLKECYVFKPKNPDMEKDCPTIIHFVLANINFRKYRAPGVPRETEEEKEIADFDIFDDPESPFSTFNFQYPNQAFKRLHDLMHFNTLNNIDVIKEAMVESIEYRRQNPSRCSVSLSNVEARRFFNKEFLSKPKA
Procedure, shortened: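 Purified human cPLA2 (1 μg/mL final) started the reaction with 7-hydroxycoumarinyl-γ-linolenate substrate. Fluorescence (ex 355/em 460 nm) recorded over 84 min. Compound handled as in the 15-LOX assay.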

[6] = target: T1, Polyunsaturated fatty acid lipoxygenase ALOX15 (Homo sapiens); test: Activation of 15-LOX in human PMN assessed as 12-HETE production at 6.2 to 40 uM pre-incubated for 15 mins before A23187, Ca2+ and Mg2+ stimulation for 1 hr by LC-MS method
Procedure, shortened: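 PMNs preincubated 15 min at 37 °C with compound or vehicle, then stimulated 1 h at 37 °C with 10 μM A23187 plus 2 mM Ca2+ and 2 mM Mg2+. Reactions stopped with cold methanol. Eicosanoids quantified by LC-MS.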

[7] = target: T1, Polyunsaturated fatty acid lipoxygenase ALOX15 (Homo sapiens); test: Activation of 15-LOX in human whole blood assessed as reduction in PGE2 production at 100 uM pre-incubated for 20 mins before stimulation with LPS and A23187 for 120 mins in presence of 2 uM 5-LOX inhibitor Zileuton by LC-MS/MS method; format: tissue-based; procedure, shortened: as §1

Activity [1]: 36% | inhibition [2]: < 5% | Activity [3]: < 5% | Activity [4]: 67% | inhibition [5]: 20% | Activity [6]: Active | Activity [7]: Active
Compound: CN1CCN(CC(=O)N2N=C3/C(=C/c4ccccc4)CCCC3C2c2ccccc2)CC1 (configuration not stated)
